≈ marks a conversion by molar mass, not a printed value. Calls of active or inactive are those of the source. The calls are words filed in the database; no cut-off is given here. Where a SMILES comes first, the peptide text is derived from it. [ ]: non-standard residue; d: D form. The star is where a group is joined. Orn(α-tetramethylguanidino) = CN(C)C(=N[C@@H](CCCN)C(=O)*)N(C)C; Phe(4-F) = N[C@@H](Cc1ccc(F)cc1)C(=O)O; Arg(Me) = CNC(=N)NCCC[C@H](N)C(=O)O; Hyp = O=C(O)[C@@H]1C[C@@H](O)CN1; Cha = N[C@@H](CC1CCCCC1)C(=O)O; NMeL = CN[C@@H](CC(C)C)C(=O)O
Tests used:
Escherichia coli [1] = assay: Antibacterial activity against Escherichia coli BL21 assessed as bacterial growth inhibition by broth microdilution assay; assay type: functional
Escherichia coli [2] = assay: Potency index, ratio of Api-137 MIC to test compound MIC for antibacterial activity against Escherichia coli BL21 assessed as bacterial growth inhibition by broth microdilution assay; assay type: functional
Escherichia coli [3] = assay: Antibacterial activity against Escherichia coli BL21 harboring sbmA mutant assessed as bacterial growth inhibition by broth microdilution assay; assay type: functional
Escherichia coli [4] = assay: Antibacterial activity against Escherichia coli BL21 harboring RF2 (R262C) mutant assessed as bacterial growth inhibition by broth microdilution assay; assay type: functional
Escherichia coli [5] = assay: Antibacterial activity against Escherichia coli BL21 harboring RF2 (Q280L) mutant assessed as bacterial growth inhibition by broth microdilution assay; assay type: functional
[6] = Stability in human plasma assessed as parent compound remaining measured after 2 hrs; assay type: ADME, cell-free; details: read-out: Stability
Escherichia coli [7] = assay: Induction of stop-codon readthrough in Escherichia coli BL21 carrying pRXG (UGA) reporter incubated for 18 hrs by imaging analysis; assay type: functional
Procedure, shortened: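 Lawn spread on M9 agar with 0.2 mM IPTG and kanamycin, then dried. 2 μL drops of 0.2 mM peptide applied; 1 μL chloramphenicol (1 mg/mL) as negative control. ~18 h, 37 °C; RFP (Cy3) and GFP (Cy2) imaged.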

SMILES	MIC (Escherichia coli [1])	Ratio (Escherichia coli [2])	MIC (Escherichia coli [3])	MIC (Escherichia coli [4])	MIC (Escherichia coli [5])	remaining at 2 h [6]	Activity (Escherichia coli [7])
CC[C@H](C)[C@H](NC(=O)[C@H](Cc1ccc(O)cc1)NC(=O)[C@@H](NC(=O)[C@@H]1CCCN1C(=O)[C@H](CCCNC(=N)N)NC(=O)[C@H](CC(N)=O)NC(=O)[C@H](CC(N)=O)NC(=O)[C@H](CCCN)N=C(N(C)C)N(C)C)C(C)C)C(=O)N1CCC[C@H]1C(=O)N[C@@H](CCCNC(=N)N)C(=O)N1CCC[C@H]1C(=O)N[C@@H](CCCNC(=N)N)C(=O)N1CCC[C@H]1C(=O)N1CCC[C@H]1C(=O)N[C@@H](Cc1c[nH]cn1)C(=O)N1CCC[C@H]1C(=O)N[C@@H](CCCNC(=N)N)C(=O)N[C@@H](CC(C)C)C(=O)O ({Orn(α-tetramethylguanidino)}-NNRPVYIPRPRPPHPRL-OH)	0.16 µM (≈ 0.367 µg/mL)	1	> 25 µM	> 25 µM	> 25 µM	~80%	
CC[C@H](C)[C@H](NC(=O)[C@H](Cc1ccc(O)cc1)NC(=O)[C@@H](NC(=O)[C@@H]1CCCN1C(=O)[C@H](CCCNC(=N)N)NC(=O)[C@H](CC(N)=O)NC(=O)[C@H](CC(N)=O)NC(=O)[C@H](CCCN)N=C(N(C)C)N(C)C)C(C)C)C(=O)N1CCC[C@H]1C(=O)N[C@@H](CCCNC(=N)N)C(=O)N1CCC[C@H]1C(=O)N[C@@H](CCCNC(=N)N)C(=O)N1CCC[C@H]1C(=O)N1CCC[C@H]1C(=O)N[C@@H](Cc1c[nH]cn1)C(=O)N1CCC[C@H]1C(=O)N[C@@H](CCCNC(=N)N)C(=O)N(C)[C@@H](CC(C)C)C(=O)O ({Orn(α-tetramethylguanidino)}-NNRPVYIPRPRPPHPR[NMeL]-OH)			> 25 µM	> 25 µM		~80%	Active
CC[C@H](C)[C@H](NC(=O)[C@H](Cc1ccc(O)cc1)NC(=O)[C@@H](NC(=O)[C@@H]1CCCN1C(=O)[C@H](CCCNC(=N)N)NC(=O)[C@H](CC(N)=O)NC(=O)[C@H](CC(N)=O)NC(=O)[C@H](CCCN)N=C(N(C)C)N(C)C)C(C)C)C(=O)N1CCC[C@H]1C(=O)N[C@@H](CCCNC(=N)N)C(=O)N1CCC[C@H]1C(=O)N[C@@H](CCCNC(=N)N)C(=O)N1CCC[C@H]1C(=O)N1CCC[C@H]1C(=O)N[C@@H](Cc1c[nH]cn1)C(=O)N1CCC[C@H]1C(=O)N[C@@H](CCCNC(=N)NC)C(=O)N[C@@H](CC(C)C)C(=O)O ({Orn(α-tetramethylguanidino)}-NNRPVYIPRPRPPHP[Arg(Me)]L-OH)	0.3 µM (≈ 0.692 µg/mL)	1	> 25 µM	> 25 µM	25 µM (≈ 57.6 µg/mL)		Active
CC[C@H](C)[C@H](NC(=O)[C@H](CC1CCCCC1)NC(=O)[C@@H](NC(=O)[C@@H]1CCCN1C(=O)[C@H](CCCNC(=N)N)NC(=O)[C@H](CC(N)=O)NC(=O)[C@H](CC(N)=O)NC(=O)[C@H](CCCN)N=C(N(C)C)N(C)C)C(C)C)C(=O)N1CCC[C@H]1C(=O)N[C@@H](CCCNC(=N)N)C(=O)N1CCC[C@H]1C(=O)N[C@@H](CCCNC(=N)N)C(=O)N1CCC[C@H]1C(=O)N1CCC[C@H]1C(=O)N[C@@H](Cc1c[nH]cn1)C(=O)N1CCC[C@H]1C(=O)N[C@@H](CCCNC(=N)N)C(=O)N[C@@H](CC(C)C)C(=O)O ({Orn(α-tetramethylguanidino)}-NNRPV[Cha]IPRPRPPHPRL-OH)	0.75 µM (≈ 1.71 µg/mL)	2					
CC[C@H](C)[C@H](NC(=O)[C@H](Cc1ccc(F)cc1)NC(=O)[C@@H](NC(=O)[C@@H]1CCCN1C(=O)[C@H](CCCNC(=N)N)NC(=O)[C@H](CC(N)=O)NC(=O)[C@H](CC(N)=O)NC(=O)[C@H](CCCN)N=C(N(C)C)N(C)C)C(C)C)C(=O)N1CCC[C@H]1C(=O)N[C@@H](CCCNC(=N)N)C(=O)N1CCC[C@H]1C(=O)N[C@@H](CCCNC(=N)N)C(=O)N1CCC[C@H]1C(=O)N1CCC[C@H]1C(=O)N[C@@H](Cc1c[nH]cn1)C(=O)N1CCC[C@H]1C(=O)N[C@@H](CCCNC(=N)N)C(=O)N[C@@H](CC(C)C)C(=O)O ({Orn(α-tetramethylguanidino)}-NNRPV[Phe(4-F)]IPRPRPPHPRL-OH)	0.35 µM (≈ 0.803 µg/mL)	1					
CC[C@H](C)[C@H](NC(=O)[C@H](Cc1ccc(O)cc1)NC(=O)[C@@H](NC(=O)[C@@H]1C[C@@H](O)CN1C(=O)[C@H](CCCNC(=N)N)NC(=O)[C@H](CC(N)=O)NC(=O)[C@H](CC(N)=O)NC(=O)[C@H](CCCN)N=C(N(C)C)N(C)C)C(C)C)C(=O)N1CCC[C@H]1C(=O)N[C@@H](CCCNC(=N)N)C(=O)N1CCC[C@H]1C(=O)N[C@@H](CCCNC(=N)N)C(=O)N1CCC[C@H]1C(=O)N1CCC[C@H]1C(=O)N[C@@H](Cc1c[nH]cn1)C(=O)N1CCC[C@H]1C(=O)N[C@@H](CCCNC(=N)N)C(=O)N[C@@H](CC(C)C)C(=O)O ({Orn(α-tetramethylguanidino)}-NNR[Hyp]VYIPRPRPPHPRL-OH)	0.08 µM (≈ 0.185 µg/mL)	1					
CC[C@H](C)[C@H](NC(=O)[C@H](Cc1ccc(F)cc1)NC(=O)[C@@H](NC(=O)[C@@H]1C[C@@H](O)CN1C(=O)[C@H](CCCNC(=N)N)NC(=O)[C@H](CC(N)=O)NC(=O)[C@H](CC(N)=O)NC(=O)[C@H](CCCN)N=C(N(C)C)N(C)C)C(C)C)C(=O)N1CCC[C@H]1C(=O)N[C@@H](CCCNC(=N)N)C(=O)N1CCC[C@H]1C(=O)N[C@@H](CCCNC(=N)N)C(=O)N1CCC[C@H]1C(=O)N1CCC[C@H]1C(=O)N[C@@H](Cc1c[nH]cn1)C(=O)N1CCC[C@H]1C(=O)N[C@@H](CCCNC(=N)NC)C(=O)N(C)[C@@H](CC(C)C)C(=O)O ({Orn(α-tetramethylguanidino)}-NNR[Hyp]V[Phe(4-F)]IPRPRPPHP[Arg(Me)][NMeL]-OH)			> 25 µM	6.2 µM (≈ 14.5 µg/mL)		~80%	Active
